Measurements: article PMC8837702 (Archives of toxicology, 2021)
Read-outs that look alike come from different tables or passages of the source.

Key:
[1] = biological target: T1, NAT1 (Homo sapiens, UniProt P18440); assay: Recombinant human NAT1; assay type: biochemical; conditions: for fold less potent than compound 10 towards recombinant human NAT1: in vitro IC50 comparison; for IC50 NAT2/IC50 NAT1: ratio; for IC50 NAT2/IC50 NAT1 / fold lower IC50 for NAT1 versus NAT2: PABA (NAT1) vs SMZ (NAT2)
T1 sequence (P18440 1-290): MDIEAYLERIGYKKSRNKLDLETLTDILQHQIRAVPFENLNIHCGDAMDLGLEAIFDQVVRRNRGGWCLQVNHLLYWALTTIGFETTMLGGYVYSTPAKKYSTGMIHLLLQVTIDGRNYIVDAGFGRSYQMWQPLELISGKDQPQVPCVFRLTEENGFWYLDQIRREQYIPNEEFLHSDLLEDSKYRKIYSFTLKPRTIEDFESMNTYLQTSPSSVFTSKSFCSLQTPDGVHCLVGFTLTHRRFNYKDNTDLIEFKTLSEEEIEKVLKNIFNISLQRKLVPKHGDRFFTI
Outline: (§1)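 Lysates of S. pombe stably expressing recombinant human NAT1 (10 μM PABA) or NAT2 (10 μM SMZ) were run with 100 μM acetyl-CoA over a test-compound concentration series. Substrate and N-acetylated product were separated and measured by HPLC. IC50 came from nonlinear regression, reported as mean ± SEM (n=3).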

[2] = biological target: T2, recombinant human NAT2 (Homo sapiens, UniProt P11245); assay: Recombinant human NAT2; assay type: biochemical; conditions: for inhibition of human NAT2: at concentrations up to 2 mM
T2 sequence (P11245 1-290): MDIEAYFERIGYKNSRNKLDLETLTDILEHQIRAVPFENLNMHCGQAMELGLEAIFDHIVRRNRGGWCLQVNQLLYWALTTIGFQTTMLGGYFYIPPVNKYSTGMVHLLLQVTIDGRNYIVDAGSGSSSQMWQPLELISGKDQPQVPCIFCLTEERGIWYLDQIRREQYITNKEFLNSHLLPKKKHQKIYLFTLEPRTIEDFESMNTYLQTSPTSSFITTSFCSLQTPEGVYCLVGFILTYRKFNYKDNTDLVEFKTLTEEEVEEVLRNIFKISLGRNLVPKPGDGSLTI
Outline: as §1

[3] = biological target: T1, NAT1; assay type: biochemical; conditions: ABP as substrate
Outline: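 Recombinant human NAT1 or NAT2 expressed in Schizosaccharomyces pombe, assayed in yeast lysate with 10 μM ABP, 100 μM acetyl-CoA and test compound at 0–200 μM. Substrate and N-acetylated product were separated and quantified by HPLC. The value is the mean ± SD of 3 experiments, with IC50 for each isozyme from nonlinear regression.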

[4] = biological target: T3, human NAT1 expressed in CHO cells (Homo sapiens, UniProt P18440); assay: N-acetylation in situ in UV5 CHO cells expressing human NAT1 and CYP1A1; assay type: cell-based
T3 sequence (P18440 1-290): T1 sequence (P18440 1-290)
Outline: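 UV5 CHO cells (nucleotide excision repair-deficient, XPD mutant) stably transfected with human CYP1A1 and NAT1*4 were plated 24 hr beforehand. Medium was then replaced with α-MEM containing 10 μM PABA or ABP plus test compound. After 2 hr, medium was sampled and N-acetylation quantified by HPLC. Mean ± SD of 3 experiments; IC50 by nonlinear regression.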

[5] = biological target: T1, NAT1; assay: PABA N-acetylation in situ in cryopreserved human hepatocytes; assay type: cell-based
Outline: (§2)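 Cultured cryopreserved human hepatocytes from five donors, all of intermediate NAT2 acetylator genotype, were incubated for 24 hr with 50 μM PABA or SMZ plus varying test-compound concentrations. Parent substrates and N-acetylated metabolites were separated and quantified by HPLC. Each point is the mean ± SEM over the 5 samples.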

[6] = test system: NAT2; assay: SMZ N-acetylation in situ in cryopreserved human hepatocytes; assay type: cell-based; conditions: 50 μM SMZ, 24 hr, concentrations up to 200 μM
Outline: as §2

[7] = test system: endogenous NAT1 in MDA-MB-231 cells; assay: N-acetylation capacity in MDA-MB-231 cells; assay type: cell-based, human; conditions: 10 μM ABP or PABA, 4 hr
Outline: (§3)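 Cells grown in DMEM with 10% FBS, penicillin and streptomycin at 37°C, 5% CO2, were taken to confluence. They were then exposed for 4 hr at 37°C to medium with 10 μM ABP or PABA and test compound. Collected medium was acidified with 1/10 volume 1 M acetic acid and spun at 13,000 g for 10 min. The supernatant was analysed by HPLC for N-acetyl products; n=3, mean ± SEM.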

[8] = test system: endogenous NAT1 in MCF-7 cells; assay: N-acetylation capacity in MCF-7 cells; assay type: cell-based, human; conditions: 10 μM ABP or PABA, 4 hr
Outline: as §3

[9] = test system: human NAT1; assay: Reversibility of NAT1 inhibition in primary hepatocytes; assay type: cell-based; conditions: 100 or 200 μM for 1 hr, removed, then 10 μM PABA for 5 hr
[10] = test system: MDA-MB-231 cells; assay: AlamarBlue cell viability and proliferation, MDA-MB-231; assay type: cell-based, human
Outline: (§4)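 Cells were seeded in 96-well plates and left 24 hr. They were then treated with test compound (0–250 μM) in their own medium for up to 144 hr: MEBM with supplements for MCF-10A, DMEM with 10% FBS for MDA-MB-231. AlamarBlue (1/10 culture volume) was added 1 hr before each time point at 37°C, then fluorescence read (ex 570, em 580 nm). Mean ± SEM (n=4).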

[11] = test system: MCF-10A cells; assay: AlamarBlue cell viability and proliferation, MCF-10A; assay type: cell-based, human
Outline: as §4

[12] = test system: MDA-MB-231 cells; assay: CytoSelect cell invasion assay, MDA-MB-231; assay type: cell-based, human; conditions: 24 hr, 0, 31.25, 62.5, 125 μM
Outline: (§5)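 CytoSelect 24-well colorimetric invasion assay: 300,000 cells were seeded and allowed to invade toward medium containing 10% FBS for 24 hr with test compound present. Invasion was expressed as a percentage of the DMSO vehicle control. Mean ± SEM (n=3).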

[13] = test system: MCF-7 cells; assay: CytoSelect cell invasion assay, MCF-7; assay type: cell-based, human; conditions: 24 hr, 0, 31.25, 62.5, 125 μM
Outline: as §5

[14] = test system: NAT1; conditions: cited from earlier work; for IC50: read-out: IC50 NAT1
[15] = read-out: IC50 for NAT1, in vitro, recombinant in yeast, 10 μM PABA, 100 μM AcCoA, Mean ± SEM (n=3)

For “1-(9,10-dihydro-8-hydroxy-9,10-dioxo-1-anthracenyl)4-ethyl ester [Analog 1]”, the “fold less potent than compound 10 towards recombinant human NAT1” value [1] was “over 100 fold”, the “IC50 NAT2/IC50 NAT1” value [1] was >11.7 and the IC50 [1, 15] was 171 ± 4.7 µM. For the same compound, the “inhibition of human NAT2” value [2] was “No inhibition”.
In the case of “9,10-dihydro-9,10-dioxo-1,2-anthracenediyl diethyl ester [Compound 10]”, the “fold lower IC50 for NAT1 versus NAT2” value ([1]; in vitro) is reported as “over 100 fold”, the “IC50 NAT2/IC50 NAT1” value [1] is reported as 110 and the IC50 [1, 15] is reported as 0.75 ± 0.2 µM. The “fold lower IC50 for NAT1 versus NAT2, ABP N-acetylation” value [3] was “over 50 fold”, the IC50 ([4]; read-out: in situ IC50, ABP N-acetylation in CHO cells, ABP as substrate) was 81.6 ± 4.4 µM and the IC50 ([4]; read-out: in situ IC50, PABA N-acetylation in CHO cells, PABA as substrate) was 118 ± 5 µM. The IC50 ([5]; read-out: IC50, PABA N-acetylation in cryopreserved human hepatocytes, 50 μM PABA, 24 hr, 5 hepatocyte samples of intermediate NAT2 acetylator genotype) was 158 ± 22 µM, the “inhibition of SMZ N-acetylation in cryopreserved human hepatocytes” value [6] was “no inhibition” and the “N-acetylation of PABA and ABP in MDA-MB-231” value [7] was “inhibited”. For the same compound, the “N-acetylation of PABA and ABP in MCF-7” value [8] was “inhibited”, the “reversibility of inhibition of PABA N-acetylation” value [9] was “reversible” and the “cell viability, MDA-MB-231” value ([10]; 4-48 hr, 0-250 μM) was “did not decrease cell viability”. For the same compound, the “cell proliferation, MDA-MB-231” value ([10]; 72 and 144 hr) was “dose-dependent decrease”, the IC50 ([10]; read-out: IC50 for cell proliferation, MDA-MB-231, 72 hr) was 32 µM and the “cell proliferation, MCF-10A” value ([11]; non-tumorigenic cell line, later time points) was “a decrease in cell proliferation was observed”. The IC50 ([11]; read-out: IC50 for cell proliferation, MCF-10A, 72 hr) was 113 µM, the “cell invasion/migration, MDA-MB-231” value [12] was “dose-dependent inhibition” and the “cell invasion/migration, MCF-7” value [13] was “dose-dependent inhibition”.
In the case of “9,10-dihydro-9,10-dioxo-1,8-anthracenediyl diethyl ester [Analog 2]”, the “fold less potent than compound 10 towards recombinant human NAT1” value [1] is reported as “over 100 fold”, the “IC50 NAT2/IC50 NAT1” value [1] is reported as >21.3 and the IC50 [1, 15] is reported as 94 ± 6.8 µM. For the same compound, the “inhibition of human NAT2” value [2] was “No inhibition”.
In the case of O=C1NC(=S)S/C1=C/c1cc(I)c(O)c(I)c1 [(5E)-[5-(4-hydroxy-3,5-diiodobenzylidene)-2-thioxo-1,3-thiazolidin-4-one], the “fold more selective for NAT1 than NAT2” value [14] is listed as 25 fold and the IC50 [14] is listed as 0.732 µM.
For O=C1NC(=S)S/C1=C\c1ccccc1O [(Z)-5-(2-hydroxybenzylidene)-2-thioxothiazolidin-4-one], the IC50 [14] is listed as 101 µM.
With O=C1c2ccccc2C(=O)c2c1ccc(O)c2O [Analog 3 (Alizarin), 1,2-dihydroxyanthraquinone] the IC50 [1] was 0.886 ± 0.0895 µM, the “fold lower IC50 for NAT1 versus NAT2” value ([1]; in vitro) was “over 100 fold” and the “IC50 NAT2/IC50 NAT1” value [1] was 113. The IC50 [2] was 98.6 ± 9.4 µM and the IC50 [5] was 70 ± 1.4 µM.
